Compounds with a hit are over-represented: about 1.6% of the library has one in this group of screens.
PG9 Ab binder = binders of HIV-1 gp120 antibody PG9, primary screen, biochemical, TR-FRET; TR-FRET gp120-PG9 antibody binding; AID 624416, 2012; inhibition, % at 6.7 µM; 0.43% of 360,000 active; HIV-1 gp120 / PG9 antibody interaction; in the data active means inhibition above about 8.5%
NR2E3 ag-1 = NR2E3 agonists in two-hybrid cells, primary screen, cell-based, luminescence, CHO-S, Gal4-NCOR/VP16-NR2E3 | luciferase | 0.35% of 360,000 active | AID 602229, 2012 | inhibition of corepressor binding, % at 3.98 µM;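 active means inhibition above the mean of all tested compounds plus 3 SD, cut at about 70% in these data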;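 further: 0% = DMSO with NR2E3 transfected cells and 100% = cells lacking NR2E3 construct; higher means lower luciferase signal from less NR2E3 corepressor binding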
NR1D1 modulator = modulators of Rev-erb alpha DNA binding, primary screen, biochemical, FITC-DNA, fluorescence polarization, uHTS. Nuclear receptor subfamily 1 group D member 1 (Homo sapiens), P20393. Rev-erbα–FITC-DNA binding, 90 min. activity, % at 10 µM. 0.79% of 370,000 active. AID 1259318, 2017;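 active means activity above about 14%, limit read from the data; passing the limit was not always enough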;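 further: 0% = DMSO wells with 35 nM protein and 100% = DMSO wells with 750 nM protein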
PKA-R1A activ = activators of PKA-R1A holoenzyme, primary screen, biochemical, fluorescence polarization, Cy5-IP20, bovine R1A, mouse PKAc; PKA-R1A dissociation; scaled: DMSO 0%, 113 µM cGMP 100%; activation, % at 11.4 µM; 0.083% of 340,000 active;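 active means percent activation above the mean of all tested compounds plus 3 SD, cut at about 19% in these data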;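 further: higher means more PKAc released from R1A so a rise in polarization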
PKA-R2B activ = activators of PKA-R2B holoenzyme, primary screen, biochemical, fluorescence polarization, Cy5-IP20, human | PKA-R2B holoenzyme dissociation; R2B truncated from residue 108, S112A mutant; 0% DMSO only, 100% 113 µM cGMP | activation, % at 11.4 µM | AID 504700, 2011 | 0.079% of 340,000 active | cAMP-dependent protein kinase catalytic subunit beta (Homo sapiens) + cAMP-dependent …;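 active means activation above a cutoff set at the mean over all compounds plus 3 SD, cut at about 18% in these data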;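 further: higher means more holoenzyme dissociation and a rise in polarization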
Target sequence (P31323 whole entry, looked up, other chains not shown, the tested form may be a part): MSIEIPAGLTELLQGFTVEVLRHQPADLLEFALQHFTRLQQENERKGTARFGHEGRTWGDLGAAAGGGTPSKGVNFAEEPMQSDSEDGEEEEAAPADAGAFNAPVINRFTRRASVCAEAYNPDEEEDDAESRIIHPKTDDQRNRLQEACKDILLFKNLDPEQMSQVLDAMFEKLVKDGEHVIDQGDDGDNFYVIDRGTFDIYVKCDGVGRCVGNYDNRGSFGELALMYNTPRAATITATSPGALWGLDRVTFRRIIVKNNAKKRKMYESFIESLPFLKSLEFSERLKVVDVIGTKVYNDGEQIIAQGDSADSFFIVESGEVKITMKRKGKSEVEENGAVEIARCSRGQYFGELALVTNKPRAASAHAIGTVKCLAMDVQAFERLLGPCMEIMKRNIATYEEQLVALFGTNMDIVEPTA
NR2E3 ag-2 = inhibitors of NR2E3-RetCOR corepressor binding, primary screen, NR2E3 agonist project, biochemical, TR-FRET, GST-NR2E3, biotin-RetCOR | 1536-well | inhibition of corepressor binding, % at 4.78 µM | 0.12% of 320,000 active | AID 2300, 2010 | Photoreceptor-specific nuclear receptor (Homo sapiens), Q9Y5X4;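 active means percent inhibition above the cutoff of mean plus 3 SD of all tested compounds, set per screening campaign, cut at about 20% in these data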;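 further: 0% = DMSO wells and 100% = biotin wells as full block of FRET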
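System: GST-tagged NR2E3 plus biotinylated RetCOR corepressor; Amount: 1.35 nM GST-tagged NR2E3 final; Dosing: single nominal compound dose of 4.8 µM; Schedule: 5 h incubation at 4 °C; Technique: TR-FRET with europium anti-GST and streptavidin-D2, 340 nm excitation; Controls: biotin wells as high control, 0.6% DMSO wells as low control.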
NR1D1 mod conf = modulators of Rev-erb alpha DNA binding, confirmation, biochemical, FITC-DNA, fluorescence polarization, single point | shares compounds with NR1D1 modulator | 90 min | activation, % at 25 µM | 61% of 3,000 active;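 active means activation at or above a set limit, or at least 3 SD above the negative control mean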;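 further: 0% = 35 nM protein with DMSO and 100% = 750 nM protein high control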
RORg DNA counter = modulation of RORgamma DNA binding, dose response, counter-screen for Rev-erb alpha modulator project, biochemical, fluorescence polarization, FITC-DNA | IC50, µM | 8% of 910 active | shares compounds with NR1D1 modulator | purified RORgamma protein-FITC-DNA binding | AID 1259320, 2017;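 active means Compounds whose fitted half-maximal concentration for disrupting protein-DNA binding is below 10 micromolar; the record names Rev-erb in its text, so the target is in doubt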
* hit, by the source's call; i = inactive; nt = not tested or not shown.

SMILES	PG9 Ab binder	NR2E3 ag-1	NR1D1 modulator	PKA-R1A activ	PKA-R2B activ	NR2E3 ag-2	NR1D1 mod conf	others
O=c1c2cc(F)ccc2[nH]c(=S)n1Cc1ccc(F)cc1	1	-55	57*	-1	9	4	17*
CCCCNC(=O)C1CCCN1C(=O)Nc1ccc(Cl)cc1 (configuration not stated)	nt	nt	-5	nt	nt	nt	nt
CCOc1ccc(-n2c(SCC(=O)Nc3ccc(S(=O)(=O)Nc4nccs4)cc3)nnc2-c2ccncc2)cc1	nt	nt	1	nt	nt	nt	nt
CC(C)(NO)/C(=N\O)c1ccc(Cl)cc1	-1	3	-3	-1	-9	0	nt
Cc1ccccc1Cn1cc(COC(=O)NCC(C)C)nn1	nt	nt	-2	nt	nt	nt	nt
Cc1cc2c(s1)c1cnn(Cc3ccccc3F)c(=O)c1n2C	0	-17	33*	10	6	6	18*
CSc1ccc(-c2nc(CSCC(=O)N3CCOCC3)c(C)o2)cc1	1	-32	-5	-2	4	-2	nt
COc1cc2c3nnc(-c4ccc(F)cc4)c-3cn(Cc3ccccc3)c2cc1OC	2	18	43*	-14	-9	3	45*	RORg DNA counter=>40
COc1ccc(C(=O)Nc2ccc(NC(=O)c3cccc(OC)c3)cn2)cc1	7	-67	18*	7	-2	-1	14
Clc1ccc2ccc3cccnc3c2n1	-1	-11	-2	8	-2	nt	nt
CCOC(=O)Nc1ccc2c(c1)[C@@]1(CC(=O)N(CC(C)C)C1c1ccccc1)C(=O)N2C (some centres not stated)	nt	nt	11	nt	nt	nt	nt
CN(CC(=O)Nc1ccccc1Cl)C(=O)c1ccc(N2CCCCCC2)c([N+](=O)[O-])c1	-2	38	4	-4	-2	3	nt
CCOC(=O)c1sc(NC(=O)CSc2nc3c(cc2C#N)CCCCC3)c(C#N)c1C	0	-14	30*	-2	10	2	20*
CC(=O)Oc1ccc2oc(/C=C/N(C)C)c([N+](=O)[O-])c2c1	-9	-31	25*	5	-3	-6	43*	RORg DNA counter=>40
CCc1nnc(NC(=O)CSc2nc3c(cc2C#N)CCCC3)s1	-1	-96	34*	3	-3	1	23*
COc1ccc(Cn2ccc3ccc(-c4ccc5ccn(Cc6ccc(C#N)cc6)c5c4)cc32)cc1	nt	nt	38*	nt	nt	nt	1
O=C(OCC(=O)N1CCN(S(=O)(=O)c2ccc(Cl)cc2)CC1)c1cc(Br)ccc1O	1	-26	121*	-6	-3	-2	80*	RORg DNA counter=i
O=[N+]([O-])c1ccc2c(c1)Cc1cc(F)ccc1-2	4	-17	70*	-4	-1	nt	61*	RORg DNA counter=>40
CC(C)OC(=O)CCC/C=C\C[C@@H]1[C@@H](/C=C/[C@@H](O)COc2cccc(C(F)(F)F)c2)[C@H](O)C[C@@H]1O	nt	nt	-2	nt	nt	nt	nt
COc1ccc(C)cc1NC(=O)c1cc2c(=O)n3ccccc3nc2n1C	1	-9	23*	-2	-2	0	55*	RORg DNA counter=>40
CN(C(=O)[C@H]1O[C@@H](n2cnc(C(N)=O)n2)[C@H](O)[C@@H]1O)c1ccccc1	1	nt	-6	nt	nt	nt	nt
Cc1ccccc1C(=O)N=c1ccn(-c2nc3ccccc3nc2NS(=O)(=O)c2ccc(F)cc2)cc1	-5	-14	35*	-8	-3	1	92*	RORg DNA counter=>40
CCc1cc2c(nc1CC)CCCN2S(=O)(=O)c1ccccc1	0	nt	1	nt	nt	nt	nt
O=C(NCCc1ccccc1)OCc1cn(Cc2ccccc2F)nn1	nt	nt	-1	nt	nt	nt	nt
O=C(NCc1ccc(F)c(F)c1)C1CCCN(c2nc3ccccc3o2)C1 (configuration not stated)	nt	nt	-1	nt	nt	nt	nt
SMILES	PG9 Ab binder	NR2E3 ag-1	NR1D1 modulator	PKA-R1A activ	PKA-R2B activ	NR2E3 ag-2	NR1D1 mod conf	others
CCOC(=O)c1c(NC(=O)C2Cc3ccccc3C(=O)O2)sc2c1CCCC2 (configuration not stated)	-1	19	35*	-3	-6	0	14*
Cc1nn(-c2ccccc2)c2sc(C(=O)N3CCN(C(c4ccccc4)c4ccc(Cl)cc4)CC3)cc12 (configuration not stated)	nt	nt	2	nt	nt	nt	nt
C/C(=N/NC(=O)c1cnccn1)c1ccncc1	-2	-23	-4	4	-6	2	nt
CCOC(=O)c1cc(-c2ccc3c(c2)OCO3)nc2onc(C)c12	1	6	33*	0	-5	0	9
NC(=Nc1cccc(F)c1)NC(=O)OCc1ccccc1	nt	nt	1	nt	nt	nt	nt
C=C(C)C#CCNCc1ccccc1	nt	nt	-4	nt	nt	nt	nt
COc1cc2cc(C(=O)N3CCc4ccccc4C3)[nH]c2cc1OC	1	-15	28*	-10	6	0	11
O=S1(=O)C=CCN1Cc1cn(Cc2ccccc2)nn1	nt	nt	-7	nt	nt	nt	nt
Cc1cc(C)c2c(N)c(C(=O)N/N=C/c3cccs3)sc2n1	2	-61	80*	nt	nt	4	54*	RORg DNA counter=>40
CCCCNC(=O)Cn1cnc2sc(C(=O)OCC)c(C)c2c1=O	0	-6	35*	-8	-1	0	8
CCCC(=O)N=c1sc2c(OC)ccc(OC)c2n1C	-3	4	40*	-7	-4	2	17
Cc1oc2ccc(OCc3cccc(Cl)c3)cc2c1C(=O)O	-1	-26	-5	0	1	nt	nt
COC(=O)[C@]1(Cc2ccccc2)N[C@H](c2ccc(-c3cc(C(C)=O)cs3)cc2)[C@@H]2C(=O)N(C)C(=O)[C@@H]21	3	-10	23*	-3	0	3	12
Cc1nc(NCCN2CCOCC2)c2oc3ccccc3c2n1	0	-12	-2	-2	-5	-1	nt
Cc1cc(Br)c2nc(-c3ccc(F)cc3)c(Cc3cccc(Cl)c3)n2c1	6	nt	29*	nt	nt	nt	13*
CN1CCN(C2=C(Cl)C(=O)N(c3ccc(Cl)cc3)C2=O)CC1	nt	-13	nt	-1	-8	-1	nt

Source: PubChem BioAssay
